The results in this text go back to paper PMC5023007 (Bioorganic & medicinal chemistry, 2016).

Assay [1] addresses T1, ATX (Homo sapiens, UniProt Q13822). Put plainly: ATX activity assay with pNP-TMP substrate. To be noted: read-out: pNP-TMP Inhibition (%). Type of assay: biochemical. A digest of the protocol: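 Runs were in triplicate with human FLAG-fusion ATX, purified, at 10 nM, 10 µM test compound and 1 mM pNP-TMP. Buffer was 50 mM Tris pH 8.0 containing 30 µM BSA, 1 mM CaCl2, 1 mM MgCl2, 5 mM KCl and 140 mM NaCl. Absorbance at 405 nm was read every 2 min over 60 min at 37°C. Values were scaled between no-enzyme (0%) and uninhibited enzyme (100%). Interference control used 100 µM para-nitrophenol ± compound.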

Assay [2] concerns the target T1, ATX. Description: ATX activity assay with FS-3 substrate. The conditions noted are these: for inhibition at 10 µM: read-out: FS-3 Inhibition (%), 10 μM compound, 10 nM ATX, 1 μM FS-3. Type of assay: biochemical. The gist of the method:
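Purified human FLAG-tagged ATX at 10 nM with 10 µM test compound and 1 µM FS-3 in 50 mM Tris pH 8.0, 30 µM BSA, 1 mM CaCl2, 1 mM MgCl2, 5 mM KCl, 140 mM NaCl. Fluorescence (ex 485/em 520 nm) was read every 2 min for 60 min at 37°C, in triplicate. Signal was normalized to no-ATX (0%) and ATX-without-compound (100%). Interference was checked with 100 nM carboxyfluorescein ± compound.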

In a further assay the target is LPA2 (Homo sapiens, UniProt Q9HBW0). Put plainly: Calcium mobilization assay, potentiation of LPA effect at LPA2. It counts as cell-based. To be noted: supplemental figure. Background: Calcium flux is commonly read through the fluorescence of an indicator in the cells.
Chain of LPA2 (Q9HBW0 whole entry, species assumed): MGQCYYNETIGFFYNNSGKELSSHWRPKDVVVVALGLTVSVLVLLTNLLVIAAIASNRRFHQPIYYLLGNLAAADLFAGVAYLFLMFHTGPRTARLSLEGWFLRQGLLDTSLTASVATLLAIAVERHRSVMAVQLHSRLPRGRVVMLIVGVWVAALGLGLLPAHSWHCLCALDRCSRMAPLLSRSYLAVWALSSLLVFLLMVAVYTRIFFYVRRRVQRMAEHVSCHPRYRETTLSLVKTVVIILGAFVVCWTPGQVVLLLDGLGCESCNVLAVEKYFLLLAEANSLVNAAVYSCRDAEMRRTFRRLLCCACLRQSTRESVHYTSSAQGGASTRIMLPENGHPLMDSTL

What is called inhibition is the relative decrease from the control value, in per cent. As for `O=C(COc1ccc(Cl)cc1Cl)N1CCN(c2ccc([N+](=O)[O-])cc2)CC1` [Analog 32, 2-(2,4-dichlorophenoxy)-1-(4-(4-nitrophenyl)piperazin-1-yl)ethanone], the inhibition at 10 µM on ATX [1] was -14.9 ± 4.7%.

With `O=C(O)c1ccc(N2CCN(C(=O)COc3cccc(C(F)(F)F)c3)CC2)cc1` [Analog 61, 4-(4-(2-(3-(trifluoromethyl)phenoxy)acetyl)piperazin-1-yl)benzoic acid], on ATX [1], the inhibition at 10 µM was -11.4 ± 2.6%.

Consider `CC(C)(C)CN(Cc1cccc(CN)c1)C(=O)c1ccc(-c2ccc(F)cc2)nc1` [GRI 792685], for which the “FS-3 Inhibition (%)” value at ATX [2] (10 μM compound, 10 nM ATX, 1 μM FS-3) was “false positive”.

On to `COc1ccc2c(c1)C(NCc1cc(OC)c(OC)cc1N)CCO2` (stereo not shown) [GRI 93694], for which the inhibition at 10 µM at ATX [2] is 48 ± 4.4%.

Turning to `O=C(O)c1ccc(N2CCN(C(=O)COc3cccc(F)c3)CC2)cc1` [Analog 60, 4-(4-(2-(3-fluorophenoxy)acetyl)piperazin-1-yl)benzoic acid], the inhibition at 10 µM at ATX [1] was -36.5 ± 6.3%.

`CCCCCCCCCCCCCC(=O)NC(CCC(=O)O)C(=O)O` (stereo not shown) [GRI 96880]: the inhibition at 10 µM at ATX [2] stood at 54.1 ± 0.2%.

Turning to `O=C(COc1cccc(F)c1)N1CCN(c2ccc([N+](=O)[O-])cc2)CC1` [Analog 27, 2-(3-fluorophenoxy)-1-(4-(4-nitrophenyl)piperazin-1-yl)ethanone], the inhibition at 10 µM on ATX [1] is -14.1 ± 2.3%.

As to `O=C(COc1ccccc1F)N1CCN(c2cccc([N+](=O)[O-])c2)CC1` [Analog 13, 2-(2-fluorophenoxy)-1-(4-(3-nitrophenyl)piperazin-1-yl)ethanone], on ATX [1], the inhibition at 10 µM is -14.7 ± 2.9%.

On to `O=C(O)c1ccc(N2CCN(C(=O)COc3ccccc3F)CC2)cc1` [Analog 57, 4-(4-(2-(2-fluorophenoxy)acetyl)piperazin-1-yl)benzoic acid], for which the inhibition at 10 µM at ATX [1] was -12 ± 6%.

On to `O=C(COc1ccc(F)cc1)N1CCN(c2ccc([N+](=O)[O-])cc2)CC1` [Analog 30, 2-(4-fluorophenoxy)-1-(4-(4-nitrophenyl)piperazin-1-yl)ethanone], for which the inhibition at 10 µM at ATX [1] was -12.1 ± 1.2%.

Consider `O=C(CCCOc1ccc(Cl)cc1Cl)N1CCN(c2ccc([N+](=O)[O-])cc2)CC1` [GRI 392104], for which, at ATX [2], the inhibition at 10 µM is 65.5 ± 3.2%.

Regarding `CC(=O)OC1(C(=O)COC(=O)c2ccco2)CC2CCC3C4C=CC(=O)CC4(C)CCC3C2(C)C1` (stereo not shown) [GRI 519441], the inhibition at 10 µM at ATX [2] is 59.7 ± 1.7%; on ATX [1], -45.4 ± 2.5%.

As for `O=C(COc1ccccc1Cl)N1CCN(c2ccc([N+](=O)[O-])cc2)CC1` [Analog 23, 2-(2-chlorophenoxy)-1-(4-(4-nitrophenyl)piperazin-1-yl)ethanone], on ATX [1], the inhibition at 10 µM is -11.9 ± 1.3%.

Consider `O=C(COc1cc(Cl)cc(Cl)c1)N1CCN(c2cccc([N+](=O)[O-])c2)CC1` [Analog 22, 2-(3,5-dichlorophenoxy)-1-(4-(3-nitrophenyl)piperazin-1-yl)ethanone], for which the “potentiation of LPA effects at LPA2” value on LPA2 is reported as “modest potentiation of LPA effects at LPA2”.

On to `O=C(COc1ccccc1F)N1CCN(c2ccc([N+](=O)[O-])cc2)CC1` [Analog 24, 2-(2-fluorophenoxy)-1-(4-(4-nitrophenyl)piperazin-1-yl)ethanone], for which the inhibition at 10 µM on ATX [1] is -22.7 ± 4.2%.
